From ChEMBL document CHEMBL1127862, “Nonpeptide angiotensin II receptor antagonists. Synthesis, in vitro activity, and molecular modeling studies of N-[(heterobiaryl)methyl] imidazoles” (J Med Chem, 1994)

Target: T1, Angiotensin II receptor (Rattus norvegicus, UniProt P29089+P25095+P35351)
T1 sequence (P29089 whole entry): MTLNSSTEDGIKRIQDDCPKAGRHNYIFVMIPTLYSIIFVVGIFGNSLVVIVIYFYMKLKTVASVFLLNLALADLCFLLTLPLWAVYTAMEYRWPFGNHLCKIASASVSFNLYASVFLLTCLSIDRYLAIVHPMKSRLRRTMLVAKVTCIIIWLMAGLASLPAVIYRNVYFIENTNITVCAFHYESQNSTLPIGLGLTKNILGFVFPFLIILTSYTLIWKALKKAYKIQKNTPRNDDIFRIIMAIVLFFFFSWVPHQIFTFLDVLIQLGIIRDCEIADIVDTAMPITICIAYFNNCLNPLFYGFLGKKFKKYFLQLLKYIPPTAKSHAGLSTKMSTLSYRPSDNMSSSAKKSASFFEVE
T1 sequence (P25095 whole entry): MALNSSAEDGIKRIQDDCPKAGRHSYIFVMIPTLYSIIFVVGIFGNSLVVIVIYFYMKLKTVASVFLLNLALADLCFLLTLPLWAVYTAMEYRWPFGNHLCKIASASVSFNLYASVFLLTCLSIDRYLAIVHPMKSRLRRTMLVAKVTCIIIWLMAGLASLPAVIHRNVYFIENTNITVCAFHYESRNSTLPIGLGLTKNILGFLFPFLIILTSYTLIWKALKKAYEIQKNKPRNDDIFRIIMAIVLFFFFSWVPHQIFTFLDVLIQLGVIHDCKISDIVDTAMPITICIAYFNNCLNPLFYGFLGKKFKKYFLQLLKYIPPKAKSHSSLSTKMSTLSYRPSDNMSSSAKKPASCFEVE
T1 sequence (P35351 whole entry): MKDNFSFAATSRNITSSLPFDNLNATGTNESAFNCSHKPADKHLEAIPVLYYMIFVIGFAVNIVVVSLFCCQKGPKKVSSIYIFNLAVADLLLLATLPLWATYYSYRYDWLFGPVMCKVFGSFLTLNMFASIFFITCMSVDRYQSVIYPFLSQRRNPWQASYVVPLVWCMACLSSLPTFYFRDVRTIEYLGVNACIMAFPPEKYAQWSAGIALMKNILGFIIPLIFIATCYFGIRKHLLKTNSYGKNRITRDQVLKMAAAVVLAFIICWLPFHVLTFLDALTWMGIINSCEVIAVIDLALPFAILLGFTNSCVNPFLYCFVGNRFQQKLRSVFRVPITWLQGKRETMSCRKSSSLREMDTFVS
Experiment: Tested for the binding affinity using radioligand [125I]-Sar1 Ile8-AII in the rat adrenal capsular membranes (adrenal cortex)
Assay type: cell membranes
Summary of the method: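 Membranes from rat adrenal capsules, homogenized in 50 mM Tris-HCl, washed by repeated 50000g spins at 4 °C, resuspended in pH 7.4 sodium phosphate assay buffer with NaCl, EDTA, PMSF, protease inhibitors, BSA and bacitracin. Nonspecific binding defined with 1 uM unlabeled peptide. Bound label separated by vacuum filtration. Ki fitted from replicate curves.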

| Ki [µM] | SMILES |
| --- | --- |
| > 10 | CCCCc1nc(CO)c(Cl)n1Cc1ccc(-c2cccnc2C(=O)O)cc1 |
| > 10 | CCCCc1nc(CO)c(Cl)n1Cc1ccc(-c2ncccc2C(=O)O)cc1 |
| > 10 | CCCCc1nc(Cl)c(CO)n1Cc1ccc(-c2ccoc2C(=O)O)cc1 |
| > 10 | CCCCc1nc(CO)c(Cl)n1Cc1ccc(-c2ccoc2C(=O)O)cc1 |
| > 10 | CCCCc1nc(Cl)c(CO)n1Cc1ccc(-c2ccccc2C(=O)O)o1 |
| 14.5 | CCCCc1nc(Cl)c(CO)n1Cc1ccc(-c2ccsc2C(=O)O)cc1 |
| 9.8 | CCCCc1nc(Cl)c(CO)n1Cc1ccc(-c2ncccc2C(=O)O)cc1 |
| 3.3 | CCCCc1nc(Cl)c(CO)n1Cc1ccc(-c2cccnc2C(=O)O)cc1 |
| > 10 | CCCCc1nc(CO)c(Cl)n1Cc1ccc(-c2nc(C)sc2C(=O)O)cc1 |
| > 10 | CCCCc1nc(Cl)c(CO)n1Cc1ccc(-c2nc(C)sc2C(=O)O)cc1 |
| 6.7 | CCCCc1nc(Cl)c(CO)n1Cc1ccc(-c2cnccc2C(=O)O)cc1 |
| > 10 | CCCCc1nc(Cl)c(CO)n1Cc1ccc(-c2ccccc2C(=O)O)s1 |

Target: Angiotensin II receptor (Oryctolagus cuniculus)
Experiment: Tested for the antagonism of AII-induced contraction in rabbit endothelium-denuded aorta strips

| pA2 | SMILES |
| --- | --- |
| < 5 | CCCCc1nc(CO)c(Cl)n1Cc1ccc(-c2cccnc2C(=O)O)cc1 |
| < 5 | CCCCc1nc(CO)c(Cl)n1Cc1ccc(-c2ncccc2C(=O)O)cc1 |
| < 5 | CCCCc1nc(Cl)c(CO)n1Cc1ccc(-c2ccoc2C(=O)O)cc1 |
| 6 | CCCCc1nc(CO)c(Cl)n1Cc1ccc(-c2ccoc2C(=O)O)cc1 |
| 5.2 | CCCCc1nc(Cl)c(CO)n1Cc1ccc(-c2ccccc2C(=O)O)o1 |
| < 5 | CCCCc1nc(Cl)c(CO)n1Cc1ccc(-c2ccsc2C(=O)O)cc1 |
| < 5 | CCCCc1nc(Cl)c(CO)n1Cc1ccc(-c2ncccc2C(=O)O)cc1 |
| 6.1 | CCCCc1nc(Cl)c(CO)n1Cc1ccc(-c2cccnc2C(=O)O)cc1 |
| <= 5 | CCCCc1nc(CO)c(Cl)n1Cc1ccc(-c2nc(C)sc2C(=O)O)cc1 |
| < 5 | CCCCc1nc(Cl)c(CO)n1Cc1ccc(-c2nc(C)sc2C(=O)O)cc1 |
| < 5 | CCCCc1nc(Cl)c(CO)n1Cc1ccc(-c2cnccc2C(=O)O)cc1 |
| < 5 | CCCCc1nc(Cl)c(CO)n1Cc1ccc(-c2ccccc2C(=O)O)s1 |
